Where a SMILES comes first, the peptide text is derived from it. Bridges are numbered along the chain shown (N, C = ends). [ ]: non-standard residue; d: D form.
molecular target: Integrin alpha-IIb/beta-3 (Homo sapiens, UniProt P08514+P05106); assay: Inhibition of ADP-induced platelet aggregation in human platelet-rich plasma
Summary of the method: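 Human blood drawn into 3.8% sodium citrate (9:1); PRP from 180g spin, 12 min, 22 °C; count adjusted to 3 × 10^8/mL with PPP. PRP preincubated with test sample 5 min at 37 °C in aggregometer, then ADP 17.2 µM final. Inhibition from transmittance change at 5 min versus no-sample maximum; 12-14 concentrations over ~200-fold range; IC50 by four-parameter fit; n ≥ 3.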

Sequence of Integrin alpha-IIb/beta-3 (P05106 27-788 limits assumed): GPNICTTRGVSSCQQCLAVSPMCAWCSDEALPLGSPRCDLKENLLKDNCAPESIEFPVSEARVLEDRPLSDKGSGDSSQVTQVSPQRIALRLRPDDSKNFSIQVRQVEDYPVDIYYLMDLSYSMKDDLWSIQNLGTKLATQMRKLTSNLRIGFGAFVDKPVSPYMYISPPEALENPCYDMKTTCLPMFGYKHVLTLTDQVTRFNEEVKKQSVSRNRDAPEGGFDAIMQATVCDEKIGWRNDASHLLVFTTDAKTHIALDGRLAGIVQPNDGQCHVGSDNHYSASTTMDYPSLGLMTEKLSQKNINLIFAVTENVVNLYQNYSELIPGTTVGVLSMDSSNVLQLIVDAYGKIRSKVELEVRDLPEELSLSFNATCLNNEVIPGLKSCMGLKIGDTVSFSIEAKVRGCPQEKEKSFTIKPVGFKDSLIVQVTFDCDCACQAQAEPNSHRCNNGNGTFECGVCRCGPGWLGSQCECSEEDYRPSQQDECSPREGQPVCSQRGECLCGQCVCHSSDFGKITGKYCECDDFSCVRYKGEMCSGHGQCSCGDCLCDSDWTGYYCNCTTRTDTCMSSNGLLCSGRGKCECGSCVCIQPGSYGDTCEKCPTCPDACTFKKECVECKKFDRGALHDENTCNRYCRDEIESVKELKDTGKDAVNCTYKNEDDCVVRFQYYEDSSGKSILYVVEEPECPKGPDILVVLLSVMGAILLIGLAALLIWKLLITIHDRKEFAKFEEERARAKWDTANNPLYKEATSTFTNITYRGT
Sequence of Integrin alpha-IIb/beta-3 (P08514 32-887 limits assumed): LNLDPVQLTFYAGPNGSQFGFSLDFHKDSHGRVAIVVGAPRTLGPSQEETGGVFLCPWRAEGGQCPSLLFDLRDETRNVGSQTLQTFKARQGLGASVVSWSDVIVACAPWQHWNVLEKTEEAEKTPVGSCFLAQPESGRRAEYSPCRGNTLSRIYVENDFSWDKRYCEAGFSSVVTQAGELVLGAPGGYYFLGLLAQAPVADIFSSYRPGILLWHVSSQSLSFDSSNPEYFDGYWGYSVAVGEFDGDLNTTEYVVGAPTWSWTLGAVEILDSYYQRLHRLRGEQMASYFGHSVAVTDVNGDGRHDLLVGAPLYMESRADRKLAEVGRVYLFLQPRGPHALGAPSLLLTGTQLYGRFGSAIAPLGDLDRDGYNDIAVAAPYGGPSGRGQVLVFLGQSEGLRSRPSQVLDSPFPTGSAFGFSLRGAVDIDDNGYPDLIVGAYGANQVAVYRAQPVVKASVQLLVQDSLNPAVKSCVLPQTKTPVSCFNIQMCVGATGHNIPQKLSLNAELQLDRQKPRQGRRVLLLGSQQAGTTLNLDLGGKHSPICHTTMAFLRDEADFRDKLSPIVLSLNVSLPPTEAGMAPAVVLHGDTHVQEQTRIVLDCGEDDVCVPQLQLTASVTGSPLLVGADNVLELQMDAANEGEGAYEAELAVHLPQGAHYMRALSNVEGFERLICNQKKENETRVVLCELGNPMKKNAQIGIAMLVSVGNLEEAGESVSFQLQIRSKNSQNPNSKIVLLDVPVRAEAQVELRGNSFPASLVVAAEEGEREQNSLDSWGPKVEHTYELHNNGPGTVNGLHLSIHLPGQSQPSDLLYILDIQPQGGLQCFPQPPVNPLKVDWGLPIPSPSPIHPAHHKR
Sequence of Integrin alpha-IIb/beta-3 (P08514 891-1039 limits assumed): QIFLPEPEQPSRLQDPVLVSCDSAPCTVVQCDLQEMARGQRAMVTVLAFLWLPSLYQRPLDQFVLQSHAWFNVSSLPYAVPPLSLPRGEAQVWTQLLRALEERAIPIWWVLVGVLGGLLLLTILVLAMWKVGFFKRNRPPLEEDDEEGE

Q: `C[C@@H]1NC(=O)CSC[C@@H](C(=O)O)NC(=O)[C@H](CC(=O)O)NC(=O)CNC(=O)[C@H](CCCNC(=N)N)NC1=O` ({CH2CO}-ARGDC-OH; thioether N-5) was tested. Which IC50 did it give?
A: Its IC50 is 0.59 µM.

Q: For `N=C(N)NCCC[C@@H]1NC(=O)CNC(=O)CSC[C@@H](C(N)=O)NC(=O)[C@H](CC(=O)O)NC(=O)CNC1=O` ({CH2CO}-GRGDC-NH2; thioether N-5), which IC50 is on record?
A: Its IC50 is 150 µM.

Q: For `N=C(N)NCCC[C@@H]1NC(=O)CNC(=O)CSC[C@@H](C(=O)O)NC(=O)[C@H](CC(=O)O)NC(=O)CNC1=O` ({CH2CO}-GRGDC-OH; thioether N-5), which IC50 is on record?
A: Its IC50 is 5 µM.

Q: With `N=C(N)NCCC[C@@H]1NC(=O)[C@H](CC(N)=O)NC(=O)CSC[C@@H](C(=O)O)NC(=O)[C@H](CC(=O)O)NC(=O)CNC1=O` ({CH2CO}-NRGDC-OH; thioether N-5) as the compound, how does the IC50 read?
A: The IC50 was 0.31 µM.

Q: For `N=C(N)NCCC[C@@H]1NC(=O)[C@@H]2CCCN2C(=O)CSC[C@@H](C(=O)O)NC(=O)[C@H](CC(=O)O)NC(=O)CNC1=O` ({CH2CO}-PRGDC-OH; thioether N-5), which IC50 is on record?
A: Its IC50 is 0.43 µM.

Q: With `N=C(N)NCCC[C@@H]1NC(=O)CSC[C@@H](C(=O)O)NC(=O)[C@H](CC(=O)O)NC(=O)CNC1=O` ({CH2CO}-RGDC-OH; thioether N-4) as the compound, how does the IC50 read?
A: The IC50 was over 2 µM.

Q: With `N=C(N)NCCC[C@@H]1NC(=O)[C@H](Cc2ccc(O)cc2)NC(=O)CSC[C@@H](C(N)=O)NC(=O)[C@H](CC(=O)O)NC(=O)CNC1=O` ({CH2CO}-YRGDC-NH2; thioether N-5) as the compound, how does the IC50 read?
A: Its IC50 is 0.7 µM.

Q: How did the IC50 turn out when `N=C(N)NCCC[C@@H]1NC(=O)[C@H](Cc2ccc(O)cc2)NC(=O)CSC[C@@H](C(=O)O)NC(=O)[C@H](CC(=O)O)NC(=O)CNC1=O` ({CH2CO}-YRGDC-OH; thioether N-5) was run?
A: Its IC50 is 0.15 µM.

Q: `C[C@H]1NC(=O)CSC[C@@H](C(=O)O)NC(=O)[C@H](CC(=O)O)NC(=O)CNC(=O)[C@H](CCCNC(=N)N)NC1=O` ({CH2CO}-[dA]RGDC-OH; thioether N-5) was tested. Which IC50 did it give?
A: The IC50 was 4 µM.

Q: `N=C(N)NCCC[C@@H]1NC(=O)[C@H]2CCCN2C(=O)CSC[C@@H](C(=O)O)NC(=O)[C@H](CC(=O)O)NC(=O)CNC1=O` ({CH2CO}-[dP]RGDC-OH; thioether N-5) was tested. Which IC50 did it give?
A: The IC50 was 1.96 µM.

Q: Which IC50 does the source give for `N=C(N)NCCC[C@@H]1NC(=O)[C@@H](Cc2ccc(O)cc2)NC(=O)CSC[C@@H](C(=O)O)NC(=O)[C@H](CC(=O)O)NC(=O)CNC1=O` ({CH2CO}-[dY]RGDC-OH; thioether N-5) here?
A: Its IC50 is 3.45 µM.

— BindingDB's records for doi:10.1021/jm00089a014 (Genentech, 1992)
